Bioassay records: PubChem BioAssay, Broad Institute
Shown are actives, neighbours in structure and some others; about 2% of the full set was active somewhere.
Xi reactivation – activators of X-chromosome reactivation in mouse fibroblasts; actives 0.055% (n = 360,000); activation, % at 7.58 µM; XiGFP mouse fibroblasts, % GFP-positive cells imaging, 3 d; cells co-treated with 5-aza-dC sensitizer; scaled so ellipticine positive control = 100%;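 active = mean normalized replicate activation at least 10% and every replicate at or above 10%; inconclusive = only one of the two criteria met; inactive = mean below 10% and not all replicates reach 10%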;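 note: 0% = median of on-plate neutral control wells and 100% = ellipticine 6 µM median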
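System: SV40-immortalized XiGFP fibroblast cells, line 68-5-11 / Incubation: 3-day compound exposure, then 15 min fixation at room temperature / Compound: single concentration per compound, delivered by pin transfer / Buffer or medium: DMEM plus 5-aza-dC sensitizer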
RAD54 branch – inhibitors of human RAD54 branch migration; RAD54 Holliday junction branch migration, FAM/BHQ fluorescence; inhibition, % at 10.4 µM; actives 0.14% (n = 360,000); AID 602329;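 active = mean normalized replicate activity at least 40 and at least half of replicates scoring 40 or more; inconclusive = only one of the two criteria met; inactive = mean below 40 and under half of replicates reaching 40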;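 note: 0% = median of neutral control wells and 100% = median of positive control wells; inhibitors cause a drop in the FAM fluorescence signal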
rRNA inh HTS – inhibits bacterial ribosomal RNA function over humanized ribosomes | GFP signal change (wild-type ribosome), % (test concentration not listed) | E. coli WT GFP vs humanized-ribosome RFP mutants, fluorescence, 24 h; active compounds read low; DMSO median 0, no signal -100 | actives 1.6% (n = 350,000);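 active = significant combined selectivity score with lowered wild-type GFP, culture density cut under 30%, mutant RFP and density less affected; inactive = any of these conditions unmet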
E-sel inducer – induces E-selectin expression in human endothelial cells; P16581; HUVEC E-selectin immunofluorescence imaging; normalized: neutral wells 0, TNF-alpha wells 100; activation, % at 7.58 µM; actives 0.37% (n = 260,000); AID 686992;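 active = mean E-selectin-positive cell signal at least 10% of the positive control, reached in at least 60% of replicates, without over 20% cell loss; inconclusive = no rule given, readout overlaps actives, possibly toxicity-flagged; inactive = the rest, including those meeting only one limit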
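Read-out basis: % PE-positive cells; Test system: HUVEC primary endothelial cells; Technique: immunofluorescence imaging; Dosing: single-point compound dose.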
RAD52 inh – blocks human RAD52 DNA annealing. inhibition, % at 18.7 µM. P43351. AID 651710. actives 0.46% (n = 360,000). recombinant RAD52 DNA annealing, FRET fluorescence;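 active = every replicate showing at least 50% inhibition; inconclusive = mean inhibition at least 50% but not in every replicate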
Target sequence (P43351 whole entry, looked up): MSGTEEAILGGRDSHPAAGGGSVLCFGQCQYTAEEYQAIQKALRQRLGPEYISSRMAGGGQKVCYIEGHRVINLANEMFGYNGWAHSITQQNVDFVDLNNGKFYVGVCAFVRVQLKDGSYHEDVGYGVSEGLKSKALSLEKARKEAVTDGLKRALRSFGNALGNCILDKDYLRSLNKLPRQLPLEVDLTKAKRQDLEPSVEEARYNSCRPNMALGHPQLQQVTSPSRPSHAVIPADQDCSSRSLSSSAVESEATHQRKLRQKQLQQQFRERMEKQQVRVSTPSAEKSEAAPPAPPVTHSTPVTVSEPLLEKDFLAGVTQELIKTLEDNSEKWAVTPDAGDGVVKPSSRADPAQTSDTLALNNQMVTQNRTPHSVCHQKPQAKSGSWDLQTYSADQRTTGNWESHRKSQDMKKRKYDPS
PglD DTNB – PglD (C. jejuni) enzyme inhibition; purified PglD enzyme, DTNB colorimetric CoA detection; inhibition, % at 12.5 µM; actives 0.098% (n = 360,000); AID 602405; in the data active = inhibition above about 16%, passing the limit was not always enough; inconclusive = no clear call, values can overlap the other calls
Rad54 DNA ctr – counter-screen for Rad54 inhibitors: DNA binding compounds. shares compounds with RAD54 branch. Acridine orange-DNA displacement, fluorescence polarization, 20 min. AC50, µM (series often up to 35 µM), for inactives: top-dose activity change, negative = DNA binding. actives 8% (n = 460);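 active = signal drop giving an AC50 within twice the top valid tested concentration of each sample, actives reach about 35 µM in these data; inactive = activity opposite to expected, plus the rest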;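 note: polarization loss reports compound binding to salmon sperm DNA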
RAD52 DNA ctr – counter-screen for RAD52 inhibitors: DNA binding compounds | AID 652128 | shares compounds with RAD52 inh | AC50, µM | actives 8% (n = 1,000) | Salmon sperm DNA/acridine orange FP displacement;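 active = fitted half-maximal concentration for signal loss at or below twice the highest dose tested, in every separate run, actives reach about 64 µM in these data; inconclusive = runs disagree, or flat partial signal loss, or poor fit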
Numbers without * were called inactive; i = inactive; ? = inconclusive; / = no result shown.

SMILES	Xi reactivation	RAD54 branch	rRNA inh HTS	E-sel inducer	RAD52 inh	PglD DTNB	Rad54 DNA ctr	RAD52 DNA ctr
Cc1ccc2nc3c(c(N)c2c1)CCN3C	0.1	61.1*	2.3	-0.3	41.7	-1.9	-9.8%	i
Cc1noc(C)c1NC(=O)N(C)C[C@H]1OCCCC[C@@H](C)Oc2ccc(NC(=O)Nc3ccc4c(c3)OCO4)cc2C(=O)N([C@H](C)CO)C[C@@H]1C	-1.0	1.4	3.7	-0.3	6.6	-2.5	/	/
CCOC(=O)c1c(-c2ccc(-c3ccccc3)cc2)csc1NC(=O)CNCCN(C)C	1.8	53.5*	-59.2	1.9	95.2*	-4.5	5.1%	i
CN(C)CCN(C(=O)CN1C(=O)c2ccccc2C1=O)c1nc2cc3c(cc2s1)OCO3	0.1	59.9*	6.9	/	58.1*	-3.4	-9.2%	i
COc1cccc(-c2cc3nc(NCCCN(C)C)n(C)c(=O)c3s2)c1	0.0	62.3*	-3.3	0.1	79.0*	-5.7	-2.1%	?
CCC(=O)N(Cc1cc2cc(OC)ccc2[nH]c1=O)c1cc(C)ccc1C	/	?	/	/	/	-4.9	8.5%	/
COc1ccc(-c2cc3nc(NCCN4CCCC4)n(C)c(=O)c3s2)cc1OC	0.2	69.9*	3.8	-0.1	83.9*	-4.9	0.5%	i
COc1ncccc1-c1cc2nc(NCCCN(C)C)n(C)c(=O)c2s1	0.1	90.0*	-8.4	0.3	75.4*	-1.7	-18.8%	63.1µM*
CC(=O)Nc1cc(-c2cccc(C(=O)NCCN(C)C)c2)cn2c(-c3ccc(S(C)(=O)=O)cc3)cnc12	0.1	56.5*	12.9	0.0	92.2*	0.1	-17.2%	i
CN1CCCN(c2cc(-c3ccc4ccccc4c3)nc3ccnn23)CC1	0.1	63.6*	10.9	150.1*	104.3*	1.7	-3.8%	i
CCOC(=O)c1cnc2ccc(C)cc2c1NCCN1CCOCC1	0.0	?	-8.5	-0.1	4.3	3.8	-15.8%	/
CN(C)CCCNc1nc2cc(-c3ccc4c(ccn4C)c3)sc2c(=O)n1C	0.0	54.4*	7.2	-0.2	95.6*	-7.0	0.1%	i
Cc1cccc(-c2cc(N3CCCN(C)CC3)n3nccc3n2)c1	0.5	?	5.1	69.1*	102.8*	-0.7	-6.5%	i
CC(=O)Nc1cc(-c2cccc(C(=O)NCCN(C)C)c2)cn2c(-c3ccccc3)cnc12	0.0	64.3*	5.5	-0.3	90.1*	2.9	4.3%	i
CC(O)Cn1cnc2c1c(=O)n(C)c(=O)n2C (stereo unspecified)	0.0	-1.3	12.3	-0.2	-4.3	5.4	/	/
COC(=O)c1c(NC(=O)c2ccc(S(=O)(=O)N3CC(C)OC(C)C3)cc2)sc2c1CCN(C)C2 (stereo unspecified)	5.7	50.1*	10.0	-0.3	51.2*	1.2	16.1%	i
CCN(CC)Cc1cc2[nH]c3c4ccc(Cl)cc4ncc3c2cc1OC	0.0	101.2*	5.5	0.1	102.4*	-10.1	6.3%	i
C[C@@H]1CCCCO[C@@H](CN(C)S(=O)(=O)c2ccccc2)[C@H](C)CN([C@@H](C)CO)C(=O)c2cc(NS(=O)(=O)c3ccc(F)cc3)ccc2O1	0.7	-6.7	-4.4	0.6	8.5	7.8	/	/
Cc1cccn2c(=O)c3cc(C(=O)NCC4CCCO4)c(=N)n(CCN4CCOCC4)c3nc12 (stereo unspecified)	/	42.2	-3.5	/	20.1	5.4	/	/
COc1ccc(Cl)c2sc(N(CCN(C)C)C(=O)C3=COCCO3)nc12	-0.1	?	-0.2	0.7	36.9	-2.8	3.1%	/
CCOc1cc2nc3c4ccccc4n(C)c3nc2cc1OCC	0.1	/	13.3	/	-11.4	/	/	/
Cc1ccc(C)c(N2CCN(C(=S)Nc3ccc4nc(N5CCN(C)CC5)cc(C)c4c3)CC2)c1	-0.1	?	-7.4	/	11.3	-5.0	5.4%	/
Clc1ccc2[nH]c3c(NCCCN4CCOCC4)ncnc3c2c1	/	?	/	/	/	5.5	-1.2%	/
Cc1ccc(C(c2c(O)nc3n(c2=O)CCS3)c2c(O)nc3n(c2=O)CCS3)cc1	0.0	/	/	-0.1	-7.3	/	/	/
O=C(c1cccc(F)c1)N1CCCCN2[C@@H](CO)[C@H](c3ccc(C#CC4(O)CCCC4)cc3)[C@@H]2C1	0.0	0.5	-0.2	0.0	-6.4	2.9	/	/
SMILES	Xi reactivation	RAD54 branch	rRNA inh HTS	E-sel inducer	RAD52 inh	PglD DTNB	Rad54 DNA ctr	RAD52 DNA ctr
CCOC(=O)c1cnc2c(C)cc(C)cc2c1NCCCN1CCOCC1	0.1	92.8*	-2.9	0.0	68.4*	-0.8	-21.9%	i
Cc1cccn2c(=O)c3cc(C(=O)NCCN4CCOCC4)c(=N)n(CCCN4CCOCC4)c3nc12	0.1	91.5*	7.2	0.1	77.6*	3.3	8.1%	i
O=C(NCCCN1CCCC1)c1cc2c(Cl)nc3ccccc3c2s1	1.0	?	-10.8	-0.2	63.1*	-7.6	-21.8%	42.3µM*
COc1ccc(C2=Nn3c(nnc3-c3ccccc3F)SC2)cc1OC1CCOC1 (stereo unspecified)	0.0	-1.3	1.0	1.5	-20.1	7.0	/	/
CCCN1CCN(CCCNC(=O)CCn2nc(-c3ccccc3)ccc2=O)CC1	-0.1	-8.3	12.1	7.8	-23.3	-1.0	/	/
Cn1nc(-c2ccccc2)cc1NS(=O)(=O)c1ccc(C#N)cc1	1.4	?	5.1	0.2	-7.3	1.3	-8.2%	/
CO[C@H]1CC[C@H]2CCN(C)C(=O)C[C@H](c3ccccc3)CN(C)C(=O)c3cccc(C#N)c3OC[C@H]1O2	-0.1	1.5	0.0	0.0	5.9	-0.3	/	/
CC(=O)Nc1cc(-c2ccc(N3CCN(C)CC3)cc2)cn2c(-c3cccc(C(C)=O)c3)cnc12	0.0	79.4*	10.5	/	70.0*	1.1	-2.4%	i
CN1C(=O)c2cc(NC(=O)C3CCCC3)ccc2OC[C@@H]2O[C@H](CC(=O)NCC(F)(F)F)CC[C@H]21	0.1	17.1	0.6	0.2	-12.2	-2.7	/	/
COCC#Cc1ccc2c(c1)O[C@H](CN(C)Cc1cccnc1)[C@H](C)CN([C@@H](C)CO)S2(=O)=O	-1.6	-2.9	-6.1	0.5	2.7	-1.5	/	/
COc1ccc(CCNC(=O)c2cc3c(=O)n4ccccc4nc3n(CCCN3CCOCC3)c2=N)cc1OC	0.0	?	16.9	/	54.4*	1.7	14.5%	i
COc1ccc(-c2oc3ncnc(NCCCN(C)C)c3c2-c2ccc(OC)cc2)cc1	0.2	74.7*	-19.6	/	85.3*	-8.3	16.7%	i
